From ChEMBL document CHEMBL3297729, “Design, synthesis and biological activity of piperlongumine derivatives as selective anticancer agents” (Eur J Med Chem, 2014)
Activity calls are given as the source filed them. The calls are words filed in the database; no cut-off is given here.

Columns and labels:
A549 [1] = test: Cytotoxicity against human A549 cells after 72 hrs by MTT assay; type: functional, cell-based; conditions: A549, 72 h
Method in brief: (§1)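 MTT assay. Cells seeded at 5 × 10^3/well and grown 24 h at 37 °C in humidified 5% CO2. Compounds added at a range of concentrations in triplicate wells, with 0.1% DMSO as control, for 72 h. MTT (5 mg/mL solution) added for a further 4 h. Formazan dissolved in DMSO and absorbance read at 570 nm. IC50 derived by the Logit method.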

HCT-116 = test: Cytotoxicity against human HCT116 cells after 72 hrs by MTT assay; type: functional, cell-based; conditions: HCT-116, 72 h; method in brief: as §1
[2] = Cytotoxicity against human ZR75-30 cells after 72 hrs by MTT assay; type: functional, cell-based; conditions: ZR-75-30, 72 h; method in brief: as §1
MRC5 = test: Cytotoxicity against human MRC5 cells after 72 hrs by MTT assay; type: cell-based; conditions: MRC5, 72 h; method in brief: as §1
MDA-MB-231 = test: Cytotoxicity against human MDA-MB-231 cells after 72 hrs by MTT assay; type: functional, cell-based; conditions: MDA-MB-231, 72 h; method in brief: as §1
[3] = Selectivity ratio of IC50 for human MRC5 cells to IC50 for human HCT116 cells; type: ADME, cell-based, HCT-116; conditions: MRC5 cells versus HCT116 cells, read-out: Ratio IC50
[4] = Selectivity ratio of IC50 for human MRC5 cells to IC50 for human ZR75-30 cells; type: ADME, cell-based; conditions: MRC5 cells versus ZR75-30 cells, read-out: Ratio IC50
[5] = Selectivity ratio of IC50 for human MRC5 cells to IC50 for human MDA-MB-231 cells; type: ADME, cell-based; conditions: MRC5 cells versus MDA-MB-231 cells, read-out: Ratio IC50
[6] = Cytotoxicity against human Hep3B cells after 72 hrs by MTT assay; type: functional, cell-based, Hep 3B2; method in brief: as §1
WI-38 = test: Cytotoxicity against human WI38 cells after 72 hrs by MTT assay; type: cell-based; conditions: WI-38, 72 h; method in brief: as §1
A549 [7] = test: Increase of ROS level in human A549 cells at 10 uM after 1 hr by fluorescence microscopic analysis; type: functional, cell-based
Method in brief: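 Cells treated with compound or DMSO for 1 h, then loaded with 10 μM DCFH-DA for 30 min at 37 °C. Washed twice with PBS and imaged at once by fluorescence microscopy. Mean fluorescence compared with control.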

A549 [8] = test: Antitumor activity against human A549 cells xenografted in BALB/C nude mouse assessed as inhibition of tumor growth at 2 mg/kg, ip administered for 14 days; type: functional; conditions: 336 h, route intraperitoneal
Mus musculus = test: Toxicity in human A549 cells xenografted BALB/C nude mouse assessed as reduction of body weight at 2 mg/kg, ip administered for 14 days; type: organism-based; design: dose 2 mg/kg, route intraperitoneal; conditions: in vivo, 336 h
Method in brief: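 Male BALB/C nude mice (18–20 g) implanted sc in the right axilla with A549 cells. Dosing began at tumor volume about 100–300 mm3 (day 17): 2 mg/kg ip daily for 14 days, in normal saline with tween-80 as solubilizer. Six mice per treatment group, eight controls. Caliper tumor volume (1/2·a·b²) and body weight recorded every 4 days. Sacrifice on days 30–33 and tumors excised.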

SMILES | IC50 (A549 [1]) [µM] | IC50 (HCT-116) [µM] | IC50 [2] [µM] | IC50 (MRC5) [µM] | IC50 (MDA-MB-231) [µM] | selectivity ratio [3] | selectivity ratio [4] | selectivity ratio [5] | IC50 [6] [µM] | IC50 (WI-38) [µM] | Activity (A549 [7]) | inhibition in vivo at 2 mg/kg (A549 [8]) [%] | Activity (Mus musculus)
CC/C(=C\c1cc(OC)c(OC)c(OC)c1)C(=O)N1CCC=C(N2CCOCC2)C1=O | > 100 | > 100 | > 100 | > 100 | > 100 |  |  |  |  |  |  |  | 
COc1cc(/C=C/C(=O)N2CCC=C(Cl)C2=O)cc(OC)c1OC | 19.8 | 4.28 | 4.49 | 14.3 | 6.71 | 2 | 2 | 2 |  |  |  |  | 
CCC/C(=C\c1cc(OC)c(OC)c(OC)c1)C(=O)N1CCC=C(N2CCOCC2)C1=O | > 100 | > 100 | > 100 | 52.5 | > 100 |  |  |  |  |  |  |  | 
CCC/C(=C\c1cc(OC)c(OC)c(OC)c1)C(=O)N1CCC=C(Br)C1=O | 2.63 | 2.14 |  |  | 2.36 |  |  |  | 5.54 | 5.02 |  |  | 
COc1cc(/C=C(\C)C(=O)N2CCC=CC2=O)cc(OC)c1OC | 23.9 | 10.3 | 3.32 | 19.4 | 11.7 |  |  |  |  |  |  |  | 
COc1cc(/C=C/C(=O)N2CCC=C(N3CCOCC3)C2=O)cc(OC)c1OC | > 100 | 47.2 | 52.6 | 56.1 | > 100 |  |  |  |  |  |  |  | 
COc1cc(/C=C(\C)C(=O)N2CCC=C(Br)C2=O)cc(OC)c1OC | 2.67 | 6.2 |  |  | 2.47 |  |  |  | 3.1 | 7.16 |  |  | 
CC/C(=C\c1cc(OC)c(OC)c(OC)c1)C(=O)N1CCC=CC1=O | 17.9 | 12.3 | 3.16 | 13.5 | 23.7 |  |  |  |  |  |  |  | 
CCC/C(=C\c1cc(OC)c(OC)c(OC)c1)C(=O)N1CCC=C(Cl)C1=O | 3.81 | 8.08 |  |  | 8.13 |  |  |  | 22.4 | 10.4 |  |  | 
CCCC/C(=C\c1cc(OC)c(OC)c(OC)c1)C(=O)N1CCC=C(Cl)C1=O | 3.78 | 7.53 |  |  | 6.55 |  |  |  | 14.8 | 7.93 |  |  | 
CC/C(=C\c1cc(OC)c(OC)c(OC)c1)C(=O)N1CCC=C(Br)C1=O | 2.18 | 3.02 |  |  | 2.12 |  |  |  | 8.12 | 7.94 |  |  | 
CC/C(=C\c1cc(OC)c(OC)c(OC)c1)C(=O)N1CCC=C(Cl)C1=O | 4.06 | 9.17 |  |  | 7.27 |  |  |  | 19 | 5.48 |  |  | 
COc1cc(/C=C/C(=O)N2CCC=C(Br)C2=O)cc(OC)c1OC | 4.79 | 7.12 |  |  | 2.73 |  |  |  | 8.09 | 20.7 |  |  | 
COc1cc(/C=C(\C)C(=O)N2CCC=C(N3CCOCC3)C2=O)cc(OC)c1OC | > 100 | > 100 | > 100 | > 100 | > 100 |  |  |  |  |  |  |  | 
COc1cc(/C=C(\C)C(=O)N2CCC=C(Cl)C2=O)cc(OC)c1OC | 3.94 | 9.85 |  |  | 6.07 |  |  |  | 16.7 | 19.6 | Active | 48.6 | Non-toxic
COc1cc(/C=C/C(=O)N2CCC=CC2=O)cc(OC)c1OC [PIPLARTINE] | 22.9 | 6.04 | 5.86 | 35 | 8.46 |  |  |  | 69.5 | 26.8 |  |  | 
CCCC/C(=C\c1cc(OC)c(OC)c(OC)c1)C(=O)N1CCC=C(Br)C1=O | 2.56 | 2.59 |  |  | 2.44 |  |  |  | 14.8 | 9.21 |  |  | 
